Tests used:
Format in all cases: functional
[1] = test system: Mus musculus; assay: Maximum inactive dose(MID) for decrease in norepinephrine (NE) / epinephrine(E) was measured in mice (po)
Summary of the method: (§1)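 Male Charles River mice, 30–40 g, groups of five. Oral dosing in 1% methylcellulose twice daily for 7 days, plus a final morning dose. Killed 2 h later; adrenals homogenised in 0.4 N HClO4 and alumina-extracted. E and NE measured.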

[2] = test system: Mus musculus; assay: Minimum active dose(MAD) for decrease in norepinephrine (NE) / epinephrine(E) ratio was measured in mice (po); summary of the method: as §1
[3] = test system: Rattus norvegicus; assay: Phenylethanolamine N-methyl-transferase inhibition determined as of [3H]epinephrine biosynthesis in rats at 50 mg/kg (po)
[4] = test system: Mus musculus; assay: Minimum active dose(MAD) for decrease in norepinephrine (NE) / epinephrine(E) was measured in mice (po); summary of the method: as §1

Structure (SMILES)	MID [1]	MAD [2]	inhibition in vivo at 50 mg/kg [3]	MAD [4]
Clc1cccc2c1CNCC2	2.5 mg/kg	7.5 mg/kg	45%	
Clc1ccc2c(c1)CNCC2	7.5 mg/kg	12.5 mg/kg	78%	
Clc1cc(Cl)c2c(c1Cl)CNCC2	100 mg/kg		16%	
Clc1c(Cl)c(Cl)c2c(c1Cl)CCNC2	25 mg/kg	100 mg/kg		
Clc1ccc2c(c1Cl)CNCC2	2.5 mg/kg			5 mg/kg
Clc1cc2c(c(Cl)c1Cl)CNCC2	50 mg/kg		25%	
